Experimental data reported in ChEMBL document CHEMBL5058577, “EUbOPEN Chemogenomics Library 2 (Multiplex)” (2022).

Test system: Fibroblast
Assay: Multiplex assay against human fibroblast
Format: toxicity, cell-based
How it was run: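 Live cells were stained at seeding with Hoechst33342, BioTracker Green Microtubule Cytoskeleton Dye, MitoTracker Red and Annexin V Alexa Fluor 680, then imaged on a CQ1 microscope at 37°C and 5% CO2 after compound addition. CellPathfinder machine-learning gating split cells into Hoechst high-intensity objects or normal cells. Normal cells were split into healthy, pyknosed or fragmented nuclei, and pyknosed cells into mitotic or apoptotic. Tubulin, mitochondrial-mass and membrane-permeability phenotypes are per cents of healthy-nucleus cells.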

[1] = 12 h, 1 µM, compound concentration 1 uM, replicate 1
[2] = 12 h, 1 µM, compound concentration 1 uM, replicate 2
[3] = 12 h, 10 µM, compound concentration 10 uM, replicate 1
[4] = 12 h, 10 µM, compound concentration 10 uM, replicate 2
[5] = 24 h, 1 µM, compound concentration 1 uM, replicate 1
[6] = 24 h, 1 µM, compound concentration 1 uM, replicate 2
[7] = 24 h, 10 µM, compound concentration 10 uM, replicate 1
[8] = 24 h, 10 µM, compound concentration 10 uM, replicate 2
[9] = 48 h, 1 µM, compound concentration 1 uM, replicate 1
[10] = 48 h, 1 µM, compound concentration 1 uM, replicate 2
[11] = 48 h, 10 µM, compound concentration 10 uM, replicate 1
[12] = 48 h, 10 µM, compound concentration 10 uM, replicate 2

Cc1onc(-c2ccccc2Cl)c1C(=O)N(C)c1ccc(Cl)cc1
Population Apoptotic (%) [1]: 60% | Population Fragmented Nuclei (%) [1]: 17% | Population Healthy Nuclei (%) [1]: 68% | Population Hoechst High Intensity Objects (%) [1]: 7% | Population Membrane Permeable-Phenotype (%) [1]: 0% | Population Mitochondria Different-Phenotype (%) [1]: 7% | Population Mitotic Cells (%) [1]: 39% | Population Normal (%) [1]: 92% | Population Pyknosed Nuclei (%) [1]: 13% | Population Tubulin-Different-Phenotype (%) [1]: 23% | Total Cell Count [1]: 178 | Population Apoptotic (%) [2]: 35% | Population Fragmented Nuclei (%) [2]: 22% | Population Healthy Nuclei (%) [2]: 50% | Population Hoechst High Intensity Objects (%) [2]: 9% | Population Membrane Permeable-Phenotype (%) [2]: 6% | Population Mitochondria Different-Phenotype (%) [2]: 8% | Population Mitotic Cells (%) [2]: 65% | Population Normal (%) [2]: 90% | Population Pyknosed Nuclei (%) [2]: 27% | Population Tubulin-Different-Phenotype (%) [2]: 63% | Total Cell Count [2]: 161 | Population Apoptotic (%) [3]: 36% | Population Fragmented Nuclei (%) [3]: 16% | Population Healthy Nuclei (%) [3]: 70% | Population Hoechst High Intensity Objects (%) [3]: 2% | Population Membrane Permeable-Phenotype (%) [3]: 2% | Population Mitochondria Different-Phenotype (%) [3]: 6% | Population Mitotic Cells (%) [3]: 63% | Population Normal (%) [3]: 97% | Population Pyknosed Nuclei (%) [3]: 13% | Population Tubulin-Different-Phenotype (%) [3]: 29% | Total Cell Count [3]: 144 | Population Apoptotic (%) [4]: 37% | Population Fragmented Nuclei (%) [4]: 24% | Population Healthy Nuclei (%) [4]: 48% | Population Hoechst High Intensity Objects (%) [4]: 3% | Population Membrane Permeable-Phenotype (%) [4]: 5% | Population Mitochondria Different-Phenotype (%) [4]: 11% | Population Mitotic Cells (%) [4]: 62% | Population Normal (%) [4]: 96% | Population Pyknosed Nuclei (%) [4]: 27% | Population Tubulin-Different-Phenotype (%) [4]: 64% | Total Cell Count [4]: 151 | Population Apoptotic (%) [5]: 44% | Population Fragmented Nuclei (%) [5]: 18% | Population Healthy Nuclei (%) [5]: 65% | Population Hoechst High Intensity Objects (%) [5]: 7% | Population Membrane Permeable-Phenotype (%) [5]: 0% | Population Mitochondria Different-Phenotype (%) [5]: 1% | Population Mitotic Cells (%) [5]: 55% | Population Normal (%) [5]: 92% | Population Pyknosed Nuclei (%) [5]: 16% | Population Tubulin-Different-Phenotype (%) [5]: 16% | Total Cell Count [5]: 178 | Population Apoptotic (%) [6]: 39% | Population Fragmented Nuclei (%) [6]: 22% | Population Healthy Nuclei (%) [6]: 54% | Population Hoechst High Intensity Objects (%) [6]: 12% | Population Membrane Permeable-Phenotype (%) [6]: 8% | Population Mitochondria Different-Phenotype (%) [6]: 4% | Population Mitotic Cells (%) [6]: 60% | Population Normal (%) [6]: 87% | Population Pyknosed Nuclei (%) [6]: 23% | Population Tubulin-Different-Phenotype (%) [6]: 56% | Total Cell Count [6]: 182 | Population Apoptotic (%) [7]: 20% | Population Fragmented Nuclei (%) [7]: 16% | Population Healthy Nuclei (%) [7]: 76% | Population Hoechst High Intensity Objects (%) [7]: 2% | Population Membrane Permeable-Phenotype (%) [7]: 1% | Population Mitochondria Different-Phenotype (%) [7]: 4% | Population Mitotic Cells (%) [7]: 80% | Population Normal (%) [7]: 97% | Population Pyknosed Nuclei (%) [7]: 7% | Population Tubulin-Different-Phenotype (%) [7]: 32% | Total Cell Count [7]: 134 | Population Apoptotic (%) [8]: 54% | Population Fragmented Nuclei (%) [8]: 21% | Population Healthy Nuclei (%) [8]: 55% | Population Hoechst High Intensity Objects (%) [8]: 4% | Population Membrane Permeable-Phenotype (%) [8]: 6% | Population Mitochondria Different-Phenotype (%) [8]: 6% | Population Mitotic Cells (%) [8]: 45% | Population Normal (%) [8]: 95% | Population Pyknosed Nuclei (%) [8]: 23% | Population Tubulin-Different-Phenotype (%) [8]: 59% | Total Cell Count [8]: 149 | Population Apoptotic (%) [9]: 76% | Population Fragmented Nuclei (%) [9]: 26% | Population Healthy Nuclei (%) [9]: 62% | Population Hoechst High Intensity Objects (%) [9]: 9% | Population Membrane Permeable-Phenotype (%) [9]: 0% | Population Mitochondria Different-Phenotype (%) [9]: 1% | Population Mitotic Cells (%) [9]: 23% | Population Normal (%) [9]: 90% | Population Pyknosed Nuclei (%) [9]: 10% | Population Tubulin-Different-Phenotype (%) [9]: 22% | Total Cell Count [9]: 185 | Population Apoptotic (%) [10]: 48% | Population Fragmented Nuclei (%) [10]: 28% | Population Healthy Nuclei (%) [10]: 54% | Population Hoechst High Intensity Objects (%) [10]: 11% | Population Membrane Permeable-Phenotype (%) [10]: 10% | Population Mitochondria Different-Phenotype (%) [10]: 6% | Population Mitotic Cells (%) [10]: 51% | Population Normal (%) [10]: 88% | Population Pyknosed Nuclei (%) [10]: 17% | Population Tubulin-Different-Phenotype (%) [10]: 51% | Total Cell Count [10]: 188 | Population Apoptotic (%) [11]: 44% | Population Fragmented Nuclei (%) [11]: 25% | Population Healthy Nuclei (%) [11]: 68% | Population Hoechst High Intensity Objects (%) [11]: 4% | Population Membrane Permeable-Phenotype (%) [11]: 0% | Population Mitochondria Different-Phenotype (%) [11]: 3% | Population Mitotic Cells (%) [11]: 55% | Population Normal (%) [11]: 95% | Population Pyknosed Nuclei (%) [11]: 6% | Population Tubulin-Different-Phenotype (%) [11]: 34% | Total Cell Count [11]: 141 | Population Apoptotic (%) [12]: 65% | Population Fragmented Nuclei (%) [12]: 31% | Population Healthy Nuclei (%) [12]: 55% | Population Hoechst High Intensity Objects (%) [12]: 1% | Population Membrane Permeable-Phenotype (%) [12]: 8% | Population Mitochondria Different-Phenotype (%) [12]: 6% | Population Mitotic Cells (%) [12]: 35% | Population Normal (%) [12]: 98% | Population Pyknosed Nuclei (%) [12]: 12% | Population Tubulin-Different-Phenotype (%) [12]: 53% | Total Cell Count [12]: 166
